Source: PubChem BioAssay (Broad Institute)
A selection: hits, their analogues and other compounds. The true share with any hit is near 2.5%.
PglD inh: blocks C. jejuni PglD acetyltransferase activity; purified PglD enzyme, DTNB colorimetric CoA detection; inhibition, % at 12.5 µM; 0.098% of 360,000 active; in the data active = inhibition above about 16%, passing the limit was not always enough; inconclusive = no clear call, values can overlap the other calls
DENV2 CPE: protects cells from dengue virus 2 cytopathic effect | DENV2-infected cells, cytopathic effect rescue, plate reader | CPE inhibition, % at 9.99 µM | 1.7% of 350,000 active | AID 651640; in the data active = CPE inhibition above about 20%, passing the limit was not always enough; inconclusive = no clear call, values can overlap the other calls; tested in BHK-21 cells;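 note: 0% = median of neutral control wells and 100% = median of positive control wells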
SIRT5 block: inhibitors of human sirtuin-5 desuccinylase | Q9NXA8 | Purified SirT5, succinyl-peptide AMC, trypsin-coupled fluorescence | inhibition, % at 15 µM | 1.1% of 330,000 active | AID 652115; in the data active = inhibition above about 15%; inconclusive = no clear call, values can overlap the other calls
Target sequence (Q9NXA8 whole entry, looked up): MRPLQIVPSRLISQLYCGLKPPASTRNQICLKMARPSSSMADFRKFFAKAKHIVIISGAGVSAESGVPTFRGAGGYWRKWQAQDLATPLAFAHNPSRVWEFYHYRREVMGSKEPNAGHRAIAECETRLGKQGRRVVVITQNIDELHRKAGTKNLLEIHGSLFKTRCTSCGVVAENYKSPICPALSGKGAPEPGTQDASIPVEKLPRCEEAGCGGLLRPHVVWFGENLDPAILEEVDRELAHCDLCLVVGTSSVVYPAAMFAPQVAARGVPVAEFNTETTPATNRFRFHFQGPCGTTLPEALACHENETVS
ERAP1 HTS inh: blocks human ERAP1 aminopeptidase activity. recombinant ERAP1, Leu-AMC fluorescence, 60 min. inhibition, % at 10.7 µM. Q9NZ08. AID 652197. 0.15% of 340,000 active;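 active = mean replicate inhibition of at least 30%, or all replicates individually reaching that 30% level; inactive = mean below 30% and not every replicate reaching it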;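 note: 0% = neutral control wells and 100% = L-leucinethiol positive control wells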
E-sel inducer: induces E-selectin expression in human endothelial cells | P16581 | AID 686992 | HUVEC E-selectin immunofluorescence imaging; normalized: neutral wells 0, TNF-alpha wells 100 | 0.37% of 260,000 active | activation, % at 7.58 µM;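 active = mean E-selectin-positive cell signal at least 10% of the positive control, reached in at least 60% of replicates, without over 20% cell loss; inconclusive = no rule given, readout overlaps actives, possibly toxicity-flagged; inactive = the rest, including those meeting only one limit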
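Test system: HUVEC | Signal: Immunofluorescence imaging | Read-out: Percent E-selectin-positive cells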
The depositor's hits bear a star; ? = inconclusive; / = not tested or not shown; ! = not active in a repeat.

SMILES	PglD inh	DENV2 CPE	SIRT5 block	ERAP1 HTS inh	E-sel inducer
CC(C)=C(NC(=O)c1ccccc1Cl)C(=O)NCCc1nc2ccccc2[nH]1	2.2	130.0*	-2.2	-7.4	/
C[C@H](CO)N1C[C@H](C)[C@@H](CN(C)Cc2ccc(Cl)c(Cl)c2)Oc2ccc(NC(=O)Cc3cn(C)c4ccccc34)cc2C1=O	-1.4	-1.3	-0.9	0.3	16.8
Oc1ccc(Cl)cc1CNCc1ccc(F)cc1	1.3	23.2*	/	-7.2	0.1
c1ccc(-c2cc3nccc(-c4ccccn4)n3n2)cc1	/	6.5	0.9	5.2	/
c1ccc(C[C@H]2CN=C(Nc3ccccc3)N2CC2CCCC2)cc1	/	-5.7	20.8*	/	-0.3
CC(C)NC(=O)N1Cc2cc(C(=O)NC3CCC3)nc(-c3cccc(-c4cccnc4)c3)c2[C@@H]1CCO	/	30.1*	1.9	/	0.1
C[C@H]1CN([C@@H](C)CO)C(=O)Cc2cc(NS(C)(=O)=O)ccc2O[C@@H]1CN(C)Cc1ccc(Oc2ccccc2)cc1	-1.7	9.0	6.7	-2.7	168.7*
N=C1C=CC(=C(c2ccc(N)cc2)c2ccc(N)cc2)C=C1	/	-6.6	-1.4	1.0	38.9*
CS(=O)(=O)N(Cc1ccco1)Cc1ccccc1Cl	-0.5	/	-0.2	1.3	/
Cc1cc(C)cc(NC(=O)Nc2ccc3c(c2)C(=O)N(C)[C@H]2CC[C@H](CC(=O)O)O[C@H]2CO3)c1	3.3	0.9	/	/	0.1
COc1ccc(S(=O)(=O)N(C)C[C@H]2OCCCC[C@@H](C)Oc3ccc(NS(C)(=O)=O)cc3C(=O)N([C@H](C)CO)C[C@@H]2C)cc1	-1.8	10.3	0.7	2.1	0.2
COCC(=O)N1CC2(C1)[C@H](c1ccc(-c3cccc(C)c3)cc1)[C@H](CO)N2C(=O)C1CC1	/	48.9*	1.1	1.3	0.0
CCN(CC)S(=O)(=O)c1cc(C)ccc1NC(=S)Nc1cccnc1	11.0	2.6	-0.8	-2.6	1.4
COc1ccc(C(CC(=O)N2CCCCC2)c2c(OC)cc(OC)c3c(-c4ccccc4)cc(=O)oc23)cc1 (stereo not drawn)	2.3	71.5*	/	-3.5	-0.3
Cc1csc(NC(=O)CCn2c(=O)oc3ccc(Cl)cc32)n1	-2.5	7.3	1.0	0.4	/
CC(=O)N1c2ccc(S(=O)(=O)NCCC(=O)NC3CCC(C)CC3)cc2CC1C (stereo not drawn)	0.3	-4.8	44.4*	-3.4	/
CC(=O)c1nc2ccccc2n1CCc1ccccc1	-6.2	-8.7	1.4	-1.4	/
Cc1ccccc1OCC(O)CN1CCN(CC(O)COc2ccccc2C)CC1 (stereo not drawn)	/	1.1	29.9*	1.9	4.5
Cc1c(NCc2cccnc2)cccc1C(=O)O	-0.1	2.6	-0.5	0.6	0.0
O=C1CN(C(=O)c2ccccc2F)C(c2ccccc2)c2cc(F)ccc2N1 (stereo not drawn)	-0.5	-2.1	-1.1	-2.2	/
COC(=O)c1ccc2nc(-c3ccco3)c(Cc3ccc(C)cc3)n2c1	1.0	3.7	-15.4	1.8	-5.7
Cc1ccc(S(=O)(=O)N(C)C[C@@H]2OCCCC[C@@H](C)Oc3ccc(NC(=O)Nc4ccc(C(F)(F)F)cc4)cc3C(=O)N([C@@H](C)CO)C[C@H]2C)cc1	3.1	53.1*	5.0	0.7	/
C[C@@H]1CN([C@H](C)CO)C(=O)c2cc(C3=CCCCC3)cnc2O[C@@H]1CN(C)C(=O)Cc1cccnc1	6.2	56.0*	-3.2	2.9	0.0
O=C(COc1ncnc2sccc12)NC1CCS(=O)(=O)C1 (stereo not drawn)	-1.6	28.0*	7.0	/	-0.3
CCOC(=O)[C@]12CCCC=C1N(Cc1ccc3c(c1)OCO3)C(=O)[C@H](CC(=O)NCCCCc1ccccc1)C2	/	50.3*	-0.6	-2.3	/
SMILES	PglD inh	DENV2 CPE	SIRT5 block	ERAP1 HTS inh	E-sel inducer
CC(C)N1C(=O)CCC1C(=O)N1CCCc2ccccc21 (stereo not drawn)	25.0*	/	/	/	/
COc1ccc(NC(=O)Nc2ccc3c(c2)C(=O)N([C@H](C)CO)C[C@@H](C)[C@H](CN(C)Cc2ccc(C(=O)O)cc2)OCCCC[C@H](C)O3)cc1	-2.8	5.4	1.7	1.3	0.0
CCCCCCNC(=O)c1ccc(Br)o1	2.4	9.2	32.2*	-0.3	0.4
O=C(C1COc2ccccc2O1)N1CCCC1 (stereo not drawn)	-3.9	/	/	/	/
CC(C)c1ccc(NC(=O)[C@H](NC(=O)[C@@H]2Cc3ccccc3CN2)c2ccccc2)cc1	/	56.7*	-3.0	1.4	/
O=S(=O)(c1ccccc1F)N1CCCCN2[C@@H](CO)[C@@H](c3ccc(-c4ccccc4)cc3)[C@@H]2C1	2.8	18.4	5.3	1.6	-0.2
COCC#Cc1ccc2c(c1)O[C@@H](CN(C)Cc1ccncc1)[C@@H](C)CN([C@@H](C)CO)S2(=O)=O	0.4	22.1*	-6.4	-1.5	0.0
COC(=O)[C@]1(Sc2ccc(OC)cc2)CC(=O)N[C@@H]1c1ccccc1	/	72.3*	-3.6	/	6.1
COc1cc(/C=C/C(=O)OCC(=O)NC2CCS(=O)(=O)C2)ccc1OC(F)F (stereo not drawn)	-5.0	4.3	-2.4	-1.0	/
CCCC(=O)Nc1nnc(/C=C/c2ccc(OC)cc2)s1	/	-5.2	-1.3	8.4	-0.4
COCC(=O)Nc1ccc2c(c1)OC[C@H](C)N(Cc1cccc(F)c1)C[C@H](C)[C@@H](OC)CN(C)C2=O	/	24.7*	-10.0	3.6	-0.3
Nc1ccc(S(=O)(=O)c2ccc(N)c(N)c2)cc1	/	-0.1	2.9	0.4	/
C[C@@H]1CN([C@H](C)CO)C(=O)Cc2cc(NS(=O)(=O)c3ccc(Cl)cc3)ccc2O[C@@H]1CN(C)Cc1ccc(C(F)(F)F)cc1	1.2	-11.1	-3.3	0.6	0.6
Cn1c(CO)cnc1S(=O)(=O)Cc1ccc(Cl)cc1	-0.6	-7.7	-2.4	-1.0	/
C[C@@H]1CN([C@H](C)CO)C(=O)c2cc(C#CCN(C)C)cnc2O[C@H]1CN(C)Cc1cccc(C(=O)O)c1	/	30.3*	0.7	2.5	/
CCCCCCSc1ccc(-c2nc3ccc(Cl)cn3c2NCCCC)cc1OC	-10.8	-1.1	-4.1	5.2	0.0
C[C@@H]1CN([C@@H](C)CO)C(=O)c2cc(Br)cnc2O[C@H]1CN(C)C(=O)C1CCCCC1	-3.4	10.2	18.3*!	-1.9	-0.1
